Data on 23 molecules can be found in ChEMBL document CHEMBL3608245, “Boronic acid-containing aminopyridine- and aminopyrimidinecarboxamide CXCR1/2 antagonists: Optimization of aqueous solubility and oral bioavailability” (Bioorg Med Chem Lett, 2015).

The target of data set [1] is T1, C-X-C chemokine receptor type 2 (Homo sapiens, UniProt P25025).
T1 sequence (P25025 whole entry): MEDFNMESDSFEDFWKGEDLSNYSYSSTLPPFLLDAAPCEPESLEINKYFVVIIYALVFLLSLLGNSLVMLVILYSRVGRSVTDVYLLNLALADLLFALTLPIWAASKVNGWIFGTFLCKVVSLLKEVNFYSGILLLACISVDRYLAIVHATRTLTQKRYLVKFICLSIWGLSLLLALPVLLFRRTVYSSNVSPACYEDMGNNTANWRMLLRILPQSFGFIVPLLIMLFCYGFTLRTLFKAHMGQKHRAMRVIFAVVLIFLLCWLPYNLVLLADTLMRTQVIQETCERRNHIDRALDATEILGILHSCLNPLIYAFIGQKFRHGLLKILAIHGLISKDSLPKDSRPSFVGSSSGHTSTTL
Nature of the data set: Antagonist activity at CXCR2 (unknown origin) transfected in RBL cells assessed as inhibition of IL-8-mediated intracellular calcium release preincubated for 30 mins followed by IL-8 addition by FLUO-4AM-based fluorescent microplate reader analysis. In kind it is functional, cell-based.

The target of data set [2] is T2, C-X-C chemokine receptor type 1 (Homo sapiens, UniProt P25024).
T2 sequence (P25024 whole entry): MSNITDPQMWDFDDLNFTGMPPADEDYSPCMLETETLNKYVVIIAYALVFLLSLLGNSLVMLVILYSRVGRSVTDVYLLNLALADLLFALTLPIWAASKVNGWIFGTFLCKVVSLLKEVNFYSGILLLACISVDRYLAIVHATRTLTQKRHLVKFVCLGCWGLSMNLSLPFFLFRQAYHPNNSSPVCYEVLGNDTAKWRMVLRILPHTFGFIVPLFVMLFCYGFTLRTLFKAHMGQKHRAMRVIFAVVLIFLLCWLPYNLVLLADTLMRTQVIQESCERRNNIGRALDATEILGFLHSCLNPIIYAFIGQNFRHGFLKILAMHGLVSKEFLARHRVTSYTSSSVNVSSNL
As to the kind of experiment: Antagonist activity at CXCR1 (unknown origin) transfected in RBL cells assessed as inhibition of IL-8-mediated intracellular calcium release preincubated for 30 mins followed by IL-8 addition by FLUO-4AM-based fluorescent microplate reader analysis. Format: functional, cell-based. A digest of the protocol:
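RBL cells stably expressing CXCR1 were preincubated 30 min with compound, then stimulated with IL8. Intracellular calcium release read by FLUO-4AM fluorescence on a microplate reader. IC50 from triplicate experiments, mean ± SE.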
On the technique in general: A change in cytosolic calcium serves as a functional read-out for many receptors and channels.

The test system of data set [3] is Rattus norvegicus. Nature of the data set: Antiinflammatory activity in Sprague-Dawley rat ozone model of pulmonary inflammation assessed as reduction in neutrophil influx at 1 mg/kg, iv after 24 hrs by Wright-Giemsa staining assay. In kind it is functional, organism-based. An outline of the steps: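 Sprague-Dawley rats, n = 4 per cohort, received a single iv dose at t = 0 in DMA/PEG400/0.9% saline (40:40:20). Vehicle groups were kept in air (negative) or 1 ppm ozone (positive), and treated groups in ozone, each for 4 h. At 24 h the rats were sacrificed and BALF was collected. Cells were spun down, Wright-Giemsa stained and neutrophils counted.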

Data set [4] has as its system Plasma. Nature of the data set: Metabolic stability in rat plasma. In kind it is ADME, cell-free.
A short description of data set [5]: Metabolic stability in human plasma assessed as compound remaining at 1 uM measured at 4 hrs by LC-MS/MS analysis. Format: ADME, cell-free. The note with it: read-out: Stability. An outline of the steps: (§1)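 Compound at 1 µM was incubated in human plasma at 37°C for up to 24 h. Samples were taken at 0, 1, 4 and 24 h and analysed by LC-MS/MS, with results reported as % remaining.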

The nature of data set [6]: Solubility of the compound in 0.1 N HCl. Format: physicochemical. The note with it: buffer.
Data set [7] relates to Rattus norvegicus. Nature of the data set: AUC in rat at 1 mg/kg, po by LC-MS/MS analysis. The note with it: in vivo. In kind it is ADME, organism-based.
A short description of data set [8]: Metabolic stability in human plasma assessed as compound remaining at 1 uM measured at 24 hrs by LC-MS/MS analysis. In kind it is ADME, cell-free. The note with it: read-out: Stability. A digest of the protocol:
as §1

Data set [9] in a line: Metabolic stability in human plasma assessed as compound remaining at 1 uM measured at 1 hr by LC-MS/MS analysis. Format: ADME, cell-free. The conditions noted are these: read-out: Stability. An outline of the steps: as §1
Data set [10] concerns Rattus norvegicus. As to the kind of experiment: AUC in rat at 1 mg/kg, iv by LC-MS/MS analysis. Format: ADME, organism-based. The note with it: in vivo. An outline of the steps: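 Rats dosed intravenously at 1 mg/kg in DPS vehicle (dimethylacetamide/PEG400/0.9% saline 40:40:20). Plasma concentrations measured by LC-MS/MS against a calibration curve of test compound spiked in rat plasma, run alongside the samples; AUC given in μmol·hr/L.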

Data set [11] in a line: Oral bioavailability in rat at 1 mg/kg by LC-MS/MS analysis. Format: ADME, organism-based. The note with it: in vivo. An outline of the steps: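 Rats were dosed at 1 mg/kg both intravenously (vehicle dimethylacetamide/PEG400/0.9% saline 40:40:20) and by oral gavage (vehicle 0.1 N HCl or Labrasol, depending on compound). Plasma levels were measured by LC-MS/MS against a calibration curve of compound spiked into rat plasma, run alongside the samples. Oral and IV AUC are reported in μmol·hr/L.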

Data set [12] has as its target T3, Interleukin-8 receptors, CXCR1/CXCR2 (Homo sapiens, UniProt P25025+P25024).
T3 sequence (P25025 whole entry): T1 sequence (P25025 whole entry)
T3 sequence (P25024 whole entry): T2 sequence (P25024 whole entry)
Nature of the data set: Antagonist activity at CXCR1/CXCR2 in isolated human PMN assessed as inhibition of IL-8-mediated intracellular calcium flux. Format: functional, cell-based. An outline of the steps: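 Isolated human neutrophils (PMNs); inhibition of calcium flux with IL8 as agonist; IC50 reported as mean ± SE from triplicate experiments.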

Structures are written as SMILES. Values after ≈ are worked out from the molar mass of the structure shown. Active and inactive are the calls of the source. No cut-off for these calls is given here. Where only a bound is given, the exact number is not on record here.

Take `O=C(Nc1ccc(F)cc1)c1cnc(N(Cc2ccccn2)Cc2ccc(B(O)O)cn2)nc1`: the IC50 in [1] was 4.31 µM; in [2], 2.05 µM.

Consider `O=C(Nc1ccc(F)cc1)c1ccc(N(Cc2ccc(B(O)O)cn2)Cc2ccco2)nc1`, for which the 50% inhibitory concentration (IC50) in data set [1] came to 0.021 µM; in data set [2], 0.0033 µM.

On to `O=C(Nc1ccc(F)cc1)c1ccc(NCc2ccccc2B(O)O)nc1`, for which the IC50 in [1] and in data set [2] was greater than 5 µM throughout.

On to `CN(Cc1ccc(B(O)O)cc1)c1ccc(C(=O)Nc2ccc(F)cc2)cn1`, for which the figures for the IC50 in data set [1] and in data set [2] were 1.1 µM and 1.4 µM, respectively.

Take `O=C(Nc1ccc(F)cc1)c1cnc(N(Cc2ccc(B(O)O)cn2)Cc2ccco2)nc1`: the figures for the half-inhibitory concentration (IC50) in data set [1] and in data set [2] were 0.655 µM and 0.444 µM, respectively.

For `O=C(O)CN(Cc1ccc(B(O)O)cn1)c1ncc(C(=O)Nc2ccc(F)cc2)cn1`, the IC50 in data set [1] and in data set [2] was greater than 5 µM throughout.

For the molecule `CN(Cc1ccc(B(O)O)cn1)c1ncc(C(=O)Nc2ccc(F)cc2)cn1`, the IC50 in data set [1] was found to be 0.933 µM; in [2] it was 1.7 µM.

For the molecule `O=C(Nc1ccc(F)cc1)c1ccc(SCc2cc(OC(F)(F)F)ccc2B(O)O)nc1`, the outcome in [3] was Active. Further, the Stability entry in data set [4] was “Stable”. Besides, the remaining at 4 h, 1 µM in data set [5] turned out to be 34%. Moreover, in data set [6], the solubility result is recorded as “Insoluble”. In data set [7] (BLD = below limit of detection), the AUC entry was “BLD”. For the same molecule, in data set [8], the remaining at 24 h, 1 µM is 2%. Further, the remaining at 1 h, 1 µM in [9] is 62%.

As to `NCCN(Cc1ccc(B(O)O)cn1)c1ncc(C(=O)Nc2ccc(F)cc2)cn1`, the 50% inhibitory concentration (IC50) in data set [1] and in data set [2] was greater than 5 µM throughout.

`O=C(Nc1ccc(F)cc1)c1ccc(N(Cc2ccc(B(O)O)cn2)CC2CCOCC2)nc1`: the IC50 was 2.3 µM in [1] and greater than 5 µM in data set [2].

Take `O=C(Nc1ccc(F)cc1)c1cnc(NCc2ccc(B(O)O)cc2)nc1`: the values for the IC50 in data set [1] and in data set [2] were 2.6 µM and 1.7 µM, respectively.

Turning to `O=C(Nc1ccc(F)cc1)c1ccc(NCc2cccc(B(O)O)c2)nc1`, the figures for the IC50 in data set [1] and in data set [2] were 0.733 µM and 0.611 µM, respectively.

As for `O=C(Nc1ccc(F)cc1)c1ccc(NCc2ccc(B(O)O)cc2)nc1`, the IC50 in [1] is 2.2 µM; in data set [2], 4.3 µM.

As to `CN(Cc1ccc(B(O)O)cc1)c1ncc(C(=O)Nc2ccc(F)cc2)cn1`, the values for the IC50 in data set [1] and in data set [2] were 0.121 µM and 0.681 µM, respectively.

As to `CN(Cc1ccccc1B(O)O)c1ccc(C(=O)Nc2ccc(F)cc2)cn1`, the IC50 in data set [1] and in data set [2] was greater than 5 µM each time.

`CN(Cc1cccc(B(O)O)c1)c1ccc(C(=O)Nc2ccc(F)cc2)cn1`: the IC50 was found to be 0.41 µM in [1] and 4.1 µM in data set [2].

Consider `O=C(Nc1ccc(F)cc1)c1ccc(N(Cc2ccccc2)Cc2ccc(B(O)O)cn2)nc1`, for which the IC50 amounted to 0.298 µM in data set [1] and 0.326 µM in data set [2].

Turning to `O=C(Nc1ccc(F)cc1)c1cnc(NCc2cccc(B(O)O)c2)nc1`, the IC50 in [1] worked out at 0.918 µM; in data set [2] it was 1.34 µM.

As to `CN(Cc1cccc(B(O)O)c1)c1ncc(C(=O)Nc2ccc(F)cc2)cn1`, the IC50 in data set [1] and in [2] was 2.5 µM throughout.

Consider `O=C(Nc1ccc(F)cc1)c1ccc(N(Cc2ccccn2)Cc2ccc(B(O)O)cn2)nc1`, for which the IC50 in data set [1] is 4.85 µM; in [2], greater than 5 µM.

Turning to `CN(Cc1ccccc1B(O)O)c1ncc(C(=O)Nc2ccc(F)cc2)cn1`, the IC50 in data set [1] and in [2] was greater than 5 µM in each case.

Turning to `CN(Cc1ccc(B(O)O)cn1)c1ccc(C(=O)Nc2ccc(F)cc2)cn1`, the half-inhibitory concentration (IC50) in [1] turned out to be 0.081 µM; in data set [2] it was 1.7 µM.

For the molecule `O=C(Nc1ccc(F)cc1)c1cnc(N(Cc2ccccc2)Cc2ccc(B(O)O)cn2)nc1`, the result in [3] was Active. Besides, the values for the IC50 in data set [1], in data set [2] and in data set [12] were 0.004 µM, 0.007 µM and 0.185 µM, respectively. Also, the Stability entry in [4] is on record as “Stable”. Further, the results for the AUC in data set [10] and in data set [7] were 4.37 µM·h and 1.15 µM·h, respectively. In addition, in [11], the bioavailability worked out at 24%. Further, in data set [5], the remaining at 4 h, 1 µM was 71%. The solubility in [6] is 500 µg/mL (≈ 1090 µM). The remaining at 24 h, 1 µM in data set [8] was 62%. Besides, the remaining at 1 h, 1 µM in [9] amounted to 90%.

The term IC50 denotes the concentration that inhibits the measured activity by half. By solubility is commonly meant the concentration that dissolves in the medium under given conditions. Broadly, the AUC is concentration integrated over time. Low values mean less exposure, high ones more exposure. The bioavailability is the share of a dose that reaches the circulation, judged against a reference dose that is usually intravenous. Higher therefore signals good availability.
